Results: ChEMBL document CHEMBL4477194, “Royal Jelly Constituents Increase the Expression of Extracellular Superoxide Dismutase through Histone Acetylation in Monocytic THP-1 Cells” (J Nat Prod, 2016)
The source made the active and inactive calls. No cut-off for these calls is given here.

Columns and labels:
Homo sapiens [1] = organism: Homo sapiens; assay: Upregulation of HDAC1 inhibition/ERK signalling activation-mediated extracellular SOD protein expression in human THP1 cells at 1 uM after 24 hrs by ELISA; assay type: cell-based
How it was run: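 EC-SOD protein content was measured by ELISA in THP-1 cells after 24 h treatment, with cells collected in PBS. Cells were cultured in RPMI 1640 with 10% heat-inactivated FCS at 37 °C and 5% CO2. Values are mean ± SD of three independent experiments, compared against untreated cells.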

Homo sapiens [2] = organism: Homo sapiens; assay: Upregulation of HDAC1 inhibition/ERK signalling activation-mediated extracellular SOD mRNA expression in human THP1 cells at 1 uM after 24 hrs by RT-PCR method; assay type: cell-based
How it was run: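 THP-1 cells (RPMI 1640, 10% heat-inactivated FCS, 37 °C, 5% CO2) were seeded at 2.0 × 10^6 cells/dish and treated for 24 h. Cells were washed with cold PBS and lysed in TRIzol, then analysed by real-time RT-PCR normalized to 18S rRNA. Values are mean ± SD of three independent experiments, with ANOVA and Bonferroni tests.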

[3] = target: Histone deacetylase 1 (Homo sapiens) (UniProt Q13547); assay: Inhibition of recombinant HDAC1 catalytic domain (unknown origin) using HDAC substrate at 100 uM preincubated for 1 hr followed by substrate addition measured after 30 mins by fluorescence assay relative to control
How it was run: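 Recombinant HDAC1 in assay buffer exposed to compound at 100 μM for 1 h. Fluorogenic HDAC substrate then added, 30 min at 37 °C in the dark. Developer added, 15 min at room temperature. Fluorescence read at ex 365 nm, em 410–460 nm, relative to untreated.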

[4] = target: Histone deacetylase 1 (Homo sapiens) (UniProt Q13547); assay: Inhibition of HDAC1 in human THP1 cells assessed as increase in histone H3 acetylation level at 100 uM after 12 hrs by Western blot analysis relative to control; assay type: cell-based
How it was run: (§1)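 THP-1 cells treated 12 h at the indicated concentrations. Acetylated histone H3 and H4 detected by Western blot (20 μg protein, 12% SDS-PAGE, PVDF, primary antibodies 1:1000). Histone loading checked by Coomassie staining.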

THP-1 [5] = assay: Upregulation of HDAC10 mRNA expression in human THP1 cells at 100 uM after 24 hrs by RT-PCR method; assay type: functional, cell-based
How it was run: (§2)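 THP-1 cells in RPMI 1640 with 10% heat-inactivated FCS, 37 °C, 5% CO2. Seeded 2.0 × 10^6 cells per 3.5 cm dish and treated 24 h, at 1 mM for the 1 mM lines and 100 μM for the 100 μM lines. RNA extracted in TRIzol, then real-time RT-PCR normalized to 18S rRNA. Means ± SD of three independent experiments; ANOVA with Bonferroni post hoc.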

Homo sapiens [6] = organism: Homo sapiens; assay: Upregulation of HDAC1 inhibition/ERK signalling activation-mediated extracellular SOD protein expression in human THP1 cells at 100 uM incubated for 24 hrs by ELISA; assay type: cell-based
How it was run: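 THP-1 cells treated 24 h at 100 μM and collected in PBS. Cellular EC-SOD protein content measured by ELISA. Means ± SD of three independent experiments.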

THP-1 [7] = assay: Downregulation of HDAC1 mRNA expression in human THP1 cells at 100 uM after 24 hrs by RT-PCR method; assay type: functional, cell-based; how it was run: as §2
Homo sapiens [8] = organism: Homo sapiens; assay: Upregulation of HDAC1 inhibition/ERK signalling activation-mediated extracellular SOD mRNA expression in human THP1 cells at 1 to 10 uM incubated for 24 hrs by RT-PCR method; assay type: cell-based
How it was run: (§3)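 THP-1 cells treated 24 h at the indicated concentrations, or at 100 μM for the indicated times. EC-SOD mRNA measured by real-time RT-PCR normalized to 18S rRNA. Means ± SD of three independent experiments.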

[9] = target: Histone deacetylase 1 (Homo sapiens) (UniProt Q13547); assay: Inhibition of HDAC1 in human THP1 cells assessed as increase in histone H3 acetylation level at 50 uM after 12 hrs by Western blot analysis relative to control; assay type: cell-based; how it was run: as §1
THP-1 [10] = assay: Downregulation of HDAC6 mRNA expression in human THP1 cells at 100 uM after 24 hrs by RT-PCR method; assay type: functional, cell-based; how it was run: as §2
[11] = target: Histone deacetylase 1 (Homo sapiens) (UniProt Q13547); assay: Upregulation of HDAC1 inhibition-mediated histone H3 acetylation-induced extracellular SOD expression in human THP1 cells at 100 uM after 12 hrs by chromatin immunoprecipitation method; assay type: cell-based
How it was run: (§4)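 THP-1 cells (5 × 10^6) treated 12 h, at 1 mM or 100 μM per line. Cross-linked with formaldehyde 5 min at room temperature and chromatin sonicated to 150–800 bp. Immunoprecipitated overnight on protein G beads and washed in RIPA I/II and TE. Eluted with RNase A and proteinase K. EC-SOD promoter binding expressed as % of input.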

[12] = target: Histone deacetylase 1 (Homo sapiens) (UniProt Q13547); assay: Inhibition of HDAC1 in human THP1 cells assessed as increase in histone H4 acetylation level at 50 uM after 12 hrs by Western blot analysis relative to control; assay type: cell-based; how it was run: as §1
THP-1 [13] = assay: Downregulation of HDAC5 mRNA expression in human THP1 cells at 100 uM after 24 hrs by RT-PCR method; assay type: functional, cell-based; how it was run: as §2
[14] = target: Histone deacetylase 1 (Homo sapiens) (UniProt Q13547); assay: Inhibition of HDAC1 in human THP1 cells assessed as increase in histone H4 acetylation level at 100 uM after 12 hrs by Western blot analysis relative to control; assay type: cell-based; how it was run: as §1
THP-1 [15] = assay: Downregulation of HDAC2 mRNA expression in human THP1 cells at 100 uM after 24 hrs by RT-PCR method; assay type: functional, cell-based; how it was run: as §2
Homo sapiens [16] = organism: Homo sapiens; assay: Upregulation of HDAC1 inhibition/ERK signalling activation-mediated extracellular SOD mRNA expression in human THP1 cells at 100 uM after 24 hrs in presence of ERK inhibitor U0126 by RT-PCR method; assay type: cell-based
How it was run: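 THP-1 cells pretreated 30 min with 5 μM U0126, then exposed to compound at 100 μM for 24 h. EC-SOD mRNA measured by real-time RT-PCR normalized to 18S rRNA.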

THP-1 [17] = assay: Upregulation of HDAC4 mRNA expression in human THP1 cells at 100 uM after 24 hrs by RT-PCR method; assay type: functional, cell-based; how it was run: as §2
THP-1 [18] = assay: Cytotoxicity against human THP1 cells assessed as reduction in cell viability at 100 uM after 24 hrs by MTT assay; assay type: cell-based; details: thp-1, 24 h
How it was run: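 THP-1 cells treated 24 h in 24-well plates; medium replaced with 10% FCS-RPMI 1640 containing 0.5 mg/mL MTT, 2 h at 37 °C, 5% CO2. Formazan dissolved in 2-propanol with 0.04 N HCl, read at 595 nm (reference 655 nm). Mean ± SD, n = 3.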

Homo sapiens [19] = organism: Homo sapiens; assay: Induction of ERK phosphorylation in human THP1 cells at 50 to 100 uM incubated for 3 hrs by Western blot analysis; assay type: cell-based
How it was run: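 THP-1 cells treated 3 h at the indicated concentrations. Whole-cell extracts, 20 μg protein, run on 12% SDS-PAGE and transferred to PVDF. Blocked in 1% BSA/PBS. Probed with anti-phospho-ERK and anti-ERK (1:1000), then biotin-conjugated secondary (1:1000).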

Homo sapiens [20] = organism: Homo sapiens; assay: Upregulation of HDAC1 inhibition/ERK signalling activation-mediated extracellular SOD mRNA expression in human THP1 cells at 100 uM by RT-PCR method; assay type: cell-based; details: TDE = time-dependent effect; how it was run: as §3
[21] = target: Histone deacetylase 1 (Homo sapiens) (UniProt Q13547); assay: Upregulation of HDAC1 inhibition-mediated histone H4 acetylation-induced extracellular SOD expression in human THP1 cells at 100 uM after 12 hrs by chromatin immunoprecipitation method; assay type: cell-based; how it was run: as §4

Chain of Histone deacetylase 1 (Homo sapiens) (Q13547 whole entry, the tested form may be a part): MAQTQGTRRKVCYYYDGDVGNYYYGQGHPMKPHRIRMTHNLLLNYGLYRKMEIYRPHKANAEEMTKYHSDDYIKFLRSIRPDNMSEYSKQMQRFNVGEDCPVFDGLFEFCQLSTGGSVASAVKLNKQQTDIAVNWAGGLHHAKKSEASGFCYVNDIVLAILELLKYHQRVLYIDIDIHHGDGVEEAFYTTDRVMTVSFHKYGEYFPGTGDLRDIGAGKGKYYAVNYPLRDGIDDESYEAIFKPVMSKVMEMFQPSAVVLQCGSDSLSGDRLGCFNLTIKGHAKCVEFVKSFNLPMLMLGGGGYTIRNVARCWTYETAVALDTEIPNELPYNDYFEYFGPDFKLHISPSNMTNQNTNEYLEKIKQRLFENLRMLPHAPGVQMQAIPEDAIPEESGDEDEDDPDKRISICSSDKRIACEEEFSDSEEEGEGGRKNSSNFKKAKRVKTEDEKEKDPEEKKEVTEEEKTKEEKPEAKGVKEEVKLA

In the case of `CC(/C=C/C(=O)NO)=C\[C@@H](C)C(=O)c1ccc(N(C)C)cc1`, the Activity (Homo sapiens [1]) was “Active” and the Activity (Homo sapiens [2]) was “Active”.

With `CCCCCCC(/C=C/C(=O)OCC)OO` (stereo unspecified) the inhibition [3] was 50%, the fold change (FC) [4] was 4.27 and the Activity (THP-1 [5]) was “Active”. The Activity (Homo sapiens [6]) was “Active”, the Activity (THP-1 [7]) was “Active” and the Activity (Homo sapiens [8]) was “inactive”. The fold change (FC) [9] was 1.82, the Activity (THP-1 [10]) was “Active” and the Activity [11] was “Active”. For the same compound, the fold change (FC) [12] was 3.32, the Activity (THP-1 [13]) was “Active” and the fold change (FC) [14] was 3.77. For the same compound, the Activity (THP-1 [15]) was “Active”, the Activity (Homo sapiens [16]) was “inactive” and the Activity (THP-1 [17]) was “Active”. For the same compound, the Activity (THP-1 [18]) was “Non-Toxic”, the Activity (Homo sapiens [19]) was “Active” and the Activity (Homo sapiens [20]) was “Tde”. For the same compound, the Activity [21] was “Active”.
